Sampled rows, rich in hits. Any-hit rate of the full collection: about 3%.
MEKK2wt PB1 HTS: modulators of MEK5 binding to wildtype MEKK2, primary screen, biochemical, multiplex bead flow cytometry, Alexa488-MEK5; Mitogen-activated protein kinase kinase kinase 2 (Homo sapiens), Q9Y2U5; Alexa488-MEK5 binding to MEKK2 WT; actives lie on both sides; binding response (% of control), % at 10 µM; 1.1% of 290,000 active; AID 1531, 2009; in the data active = binding response below about 67% or above about 130%
MEKK3 PB1 HTS: modulators of MEKK3-MEK5 PB1 binding, primary screen, biochemical, wildtype MEKK3, multiplex bead flow cytometry, Alexa488-MEK5. 1.4% of 290,000 active. AID 1529, 2009. binding response (% of control), % at 10 µM. Mitogen-activated protein kinase kinase kinase 3 (Homo sapiens), Q99759. bead-based flow cytometry, Alexa488-MEK5 binding to MEKK3; actives lie on both sides; 0 = blocked by unlabeled MEK5, 100 = vehicle;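 active = binding response more than 3 SD above or below the average of its plate-row segment, actives on both sides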;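 also: Alexa488 bead fluorescence after subtracting the streptavidin-only scavenger bead signal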
Apaf-1 inh: inhibitors of human Apaf-1 apoptosome, primary screen, biochemical, DEVD-Rh110 fluorescence, uHTS | reconstituted apoptosome caspase-3 activity | Apoptotic protease-activating factor 1 (Homo sapiens), O14727 | AID 489030, 2010 | inhibition, % at 20 µM | 0.71% of 330,000 active; active = inhibition of at least 40% at 20 µM;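 also: plate controls were DMSO wells for no effect and DEVD-CHO caspase inhibitor wells for full effect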
Target sequence (O14727 whole entry, looked up): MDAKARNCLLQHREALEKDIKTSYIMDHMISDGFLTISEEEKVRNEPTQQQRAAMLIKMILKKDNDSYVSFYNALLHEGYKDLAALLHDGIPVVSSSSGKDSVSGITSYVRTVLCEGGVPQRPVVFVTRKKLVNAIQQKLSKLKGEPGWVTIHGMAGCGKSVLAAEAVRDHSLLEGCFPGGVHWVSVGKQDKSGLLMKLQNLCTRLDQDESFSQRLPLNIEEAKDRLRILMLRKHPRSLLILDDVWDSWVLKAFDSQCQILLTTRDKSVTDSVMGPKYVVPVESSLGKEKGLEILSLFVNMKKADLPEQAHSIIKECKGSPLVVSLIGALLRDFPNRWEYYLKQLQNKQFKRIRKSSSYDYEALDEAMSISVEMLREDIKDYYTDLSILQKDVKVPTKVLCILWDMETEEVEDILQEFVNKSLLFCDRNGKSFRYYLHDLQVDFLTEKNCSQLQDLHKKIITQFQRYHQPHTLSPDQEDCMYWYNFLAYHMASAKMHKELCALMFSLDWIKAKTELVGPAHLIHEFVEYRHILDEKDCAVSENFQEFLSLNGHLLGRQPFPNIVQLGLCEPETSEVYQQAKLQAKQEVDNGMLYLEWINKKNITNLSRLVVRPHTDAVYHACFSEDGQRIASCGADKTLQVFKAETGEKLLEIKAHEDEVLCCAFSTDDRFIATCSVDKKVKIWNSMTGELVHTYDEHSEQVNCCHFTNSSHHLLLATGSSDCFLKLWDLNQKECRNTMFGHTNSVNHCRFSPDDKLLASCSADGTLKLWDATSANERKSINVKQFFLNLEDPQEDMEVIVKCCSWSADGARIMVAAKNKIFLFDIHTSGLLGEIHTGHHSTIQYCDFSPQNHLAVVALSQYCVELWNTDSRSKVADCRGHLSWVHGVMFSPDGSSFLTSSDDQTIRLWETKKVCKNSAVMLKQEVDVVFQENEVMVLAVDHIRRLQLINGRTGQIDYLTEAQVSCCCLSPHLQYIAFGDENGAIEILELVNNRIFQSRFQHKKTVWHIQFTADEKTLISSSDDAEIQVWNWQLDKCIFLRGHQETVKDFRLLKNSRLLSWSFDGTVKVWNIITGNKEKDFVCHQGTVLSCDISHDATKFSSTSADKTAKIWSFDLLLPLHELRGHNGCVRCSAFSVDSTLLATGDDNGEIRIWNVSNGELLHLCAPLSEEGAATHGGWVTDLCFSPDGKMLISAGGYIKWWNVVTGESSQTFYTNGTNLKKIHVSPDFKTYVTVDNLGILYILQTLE
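Material: biochemical Apaf-1 apoptosome reconstitution. Medium: Hepes buffer, pH 7.5. Also added: cytochrome c activation, bis-DEVD rhodamine 110 substrate. Timing: 30 min compound preincubation, 50 min activation, room temperature. Measured by: rhodamine 110 fluorescence at Ex 480/Em 540 nm.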
UCH37 inh: inhibitors of human UCH37 deubiquitinase, primary screen, biochemical, Ub-AMC cleavage, fluorescence | 0.33% of 330,000 active | purified proteasome/UCH37 | Ubiquitin carboxyl-terminal hydrolase isozyme L5 (Homo sapiens), Q9Y5K5 | inhibition, % (concentration not given with the values) | AID 588478, 2011;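 active = mean inhibition over replicate wells above about 20%, limit read from the data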;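 also: 0% = compound-free wells with enzyme and 100% = wells lacking proteasome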
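System: Proteasome-associated human UCH37 deubiquitinase; Input: 0.15 nM proteasome in added enzyme buffer; Also added: Ub-AMC substrate from 1 µM stock; Incubation: 30 min compound-proteasome preincubation then 25 min substrate reaction, room temperature; Detection: fluorescence, ex 355 nm, em 460 nm; Read-out: % inhibition of Ub-AMC cleavage fluorescence; Benchmarks: no-proteasome and no-compound wells.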
MEKK2 mut-MEK5: MEK5 binding signal on mutant MEKK2 PB1, primary screen, biochemical, multiplex bead flow cytometry, Alexa488-MEK5 | Alexa488-MEK5 binding to MEKK2 mutant | percent response, % at 10 µM | 0.35% of 290,000 active | AID 1530, 2009; in the data active = percent response above about 24%, passing the limit was not always enough
UBC13 inh: UBC13 polyubiquitin chain formation inhibitors, primary screen, biochemical, TR-FRET, uHTS; inhibition, % at 20 µM; 0.47% of 330,000 active; AID 485273, 2010; in the data active = inhibition above about 45%, passing the limit was not always enough
Apaf-1 inh conf: Apaf-1 inhibitors, single-dose retest, confirmation, biochemical, fluorescence, DEVD-Rh110, 20 µM; reconstituted apoptosome, caspase-3 DEVD-Rh110 fluorescence; shares compounds with Apaf-1 inh; inhibition, % at 20 µM; 25% of 1,800 active;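 active = mean inhibition of at least 40% at 20 µM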;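 also: plate controls were DMSO wells for no effect and DEVD-CHO caspase inhibitor control wells for full effect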
Rh110 interf inh: Rh110 fluorescence interference by putative Apaf-1 inhibitors, confirmation, artefact control for Apaf-1 inhibitor project, biochemical, 20 µM | AID 504615, 2011 | shares compounds with Apaf-1 inh | quenched caspase reaction | activation (fluorescence interference), % at 20 µM | 1,800 tested, under 10 active;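 active = signal rise of 40% or more at 20 µM, treated as a fluorescence artifact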
Fluor interf inh: fluorescence interference of Apaf-1 inhibitor hits, dose response, artefact control for Apaf-1 inhibitor project; shares compounds with Apaf-1 inh; fluorescence interference counterscreen, Apaf-1 assay format; IC50, µM; 460 tested, under 10 active; call rule not given here
Numbers without * were called inactive; i = inactive; x = not tested or not shown.

SMILES	MEKK2wt PB1 HTS	MEKK3 PB1 HTS	Apaf-1 inh	UCH37 inh	MEKK2 mut-MEK5	UBC13 inh	Apaf-1 inh conf	Rh110 interf inh	others
CCO[C@H]1OC(C(=O)N2CCCCCCC2)=C[C@@H](C2CCCCC2)[C@@H]1CCCO	104	104	26	0	5	-8	x	x
CCc1ccc(NC(=O)[C@H](Cc2c[nH]c3ccccc23)NC(=O)[C@@H]2Cc3ccccc3CN2)cc1	116	101	41*	-2	6	12	18	1
Cc1nn(C)c(C(=O)N/N=C/c2cccc(Oc3ccccc3)c2)c1Br	105	106	11	x	6	-8	x	x
CC(C)(C)c1cc(C(=O)NN)n(Cc2ccc(F)cc2)n1	106	108	-13	4	-1	0	x	x
O=C(NCCC(=O)N1CCN(C(=O)c2ccco2)CC1)c1ccc(Br)cc1	x	x	7	3	x	2	x	x
O=c1cc2c(c(-c3ccccc3)n1Cc1ccccc1)[C@@H](CCO)NC2	x	x	x	-3	x	x	x	x
CCOC(=O)C1CCCN(C(=O)c2cccc(S(=O)(=O)N(C)c3c(C)n(C)n(-c4ccccc4)c3=O)c2)C1 (stereo not given)	101	102	49*	3	2	26	33	7
COc1cccc2c1[C@@H]1CN(CCCCn3c(=O)[nH]c4c(sc5ncc(-c6ccccc6)nc54)c3=O)C[C@@H]1CO2	x	x	48*	4	x	30	22	11
CCCCCn1c(N2CCC(Cc3ccccc3)CC2)nc2c1c(=O)[nH]c(=O)n2C	92	100	46*	x	2	17	32	11
Cc1cccnc1NC(=O)c1ccc(OCC2CCCO2)cc1 (stereo not given)	x	x	54*	2	x	19	34	6
COc1ccc(CCNC(=O)CSc2nc(N)cc(=O)[nH]2)cc1OC	109	109	-8	1	12	1	x	x
CCc1ccc(S(=O)(=O)/N=C2\C=C(NS(=O)(=O)c3ccccc3)C(=O)c3ccccc32)cc1	98	97	57*	13	1	-72	51*	2	Fluor interf inh=>100
CC(=O)N1CCn2c3c(c(=O)c4cc(C)ccc42)CCC31 (stereo not given)	x	x	73*	-5	x	-14	17	-1
OCCNC(=S)Nc1ccc2nsnc2c1	99	103	97*	3	-5	-47	13	4
O=C(NCCOc1nc(N2CCCCC2)nc(N2CCCCC2)n1)Nc1ccccc1	106	106	41*	5	5	-9	15	11
Cc1csc2ncnc(N3CCN(S(=O)(=O)c4cccc(C(F)(F)F)c4)CC3)c12	100	102	12	1	-1	0	x	x
O=[N+]([O-])c1c(NCCO)cc(N2CCCCCC2)c2nonc12	105	104	9	10	16	-29	x	x
COc1cccc(C=NNC(=O)CCc2n[nH]c(=O)[nH]c2=O)c1O	x	x	x	0	x	x	x	x
CCCc1[nH]nc2c1C(c1ccc(OC)c(CSC3=NCCS3)c1)C(C#N)=C(N)O2 (stereo not given)	103	105	41*	4	2	-1	43*	11	Fluor interf inh=>100
Cc1ccc(C(=O)NN=CC(=O)c2ccccc2)c(C)c1	x	x	3	3	x	-4	x	x
Cc1cc(C)cc(N=Cc2[nH]c3ccc(Br)c(Cl)c3c2O)c1	96	120	x	11	2	x	x	x
Cc1ccccc1NC1=C/C(=N\S(=O)(=O)c2ccc(C(=O)O)cc2)c2ccccc2C1=O	92	101	97*	94*	-8	-164	98*	3	Fluor interf inh=>100
O=C(CC1NCCc2ccccc21)Nc1ccccc1 (stereo not given)	104	111	-7	1	2	1	x	x
O=[N+]([O-])c1ccccc1-c1ccc(C(=S)N2CCCC2)o1	96	98	47*	6	-1	-46	40	2	Fluor interf inh=>100
O=C(C1=C(O)C(=O)N(Cc2ccco2)C1c1cccc(O)c1)c1ccco1 (stereo not given)	103	105	4	10	4	0	x	x
SMILES	MEKK2wt PB1 HTS	MEKK3 PB1 HTS	Apaf-1 inh	UCH37 inh	MEKK2 mut-MEK5	UBC13 inh	Apaf-1 inh conf	Rh110 interf inh	others
COc1ccc(C)cc1NC(=O)CNC(c1ccccc1)c1ccc(C)cc1 (stereo not given)	100	101	22	4	-1	-9	x	x
CC1(C)C(C=C(Cl)Cl)C1C(=O)NN=Cc1ccccc1F (stereo not given)	x	x	x	1	x	x	x	x
Cc1ccc(-n2nc3ccc(N)cc3n2)cc1Cl	107	108	96*	-152	1	-4	47*	2	Fluor interf inh=>100
COc1ccc(C2/C(=C(/O)c3ccc4c(c3)CC(C)O4)C(=O)C(=O)N2CCCn2ccnc2)cc1 (stereo not given)	107	105	42*	11	6	-41	7	4
O=C(NCc1ccccc1)c1ccc2nc(-c3ccco3)c(-c3ccco3)nc2c1	97	103	65*	-16	0	-24	28	6
NC(=O)NN=C(C1CC1)C1CC1	x	x	x	1	x	x	x	x
CNC(=O)CSc1nnc(-c2cc(C)cc(C)c2)o1	102	102	-12	2	5	1	x	x
COc1ccc(C)cc1-n1c(C)cc(C=O)c1C	100	98	3	1	-5	-12	x	x
CC1=NN(c2ccccc2)C(=O)/C1=C/c1cccs1	106	120	90*	6	-1	-19	12	3
O=C(C[C@H]1C[C@H](C(=O)N2CCCCC2)[C@@]2(CCc3ccccc3)c3[nH]c4cc(-c5ccco5)ccc4c3CCN2C1=O)NCCN1CCOCC1	x	x	48*	-11	x	x	17	8
CCN(CC(=O)Nc1c(F)cccc1F)C(=O)Cc1ccsc1	x	x	52*	-1	x	33	42*	9	Fluor interf inh=>100
CCN1CCN(CCc2nc3cc(NC(=O)COc4ccccc4)ccc3n2C)CC1	114	105	51*	2	10	8	26	4
O=C1C(Nc2ccccc2)=C(N2CCCCC2)C(=O)c2ccccc21	104	107	93*	7	5	-45	90*	-4	Fluor interf inh=>100
Cn1ncc(N=Cc2c(O)ccc3ccccc23)c1C(=O)N1CCOCC1	109	108	7	3	4	3	x	x
CCOC(=O)C1CCN(C(=O)COC(=O)CNC(=O)c2sc3ccccc3c2Cl)CC1	x	x	7	-1	x	-2	x	x

Source: PubChem BioAssay
